Results: ChEMBL document CHEMBL1152481, “Synthesis of 2-(4-substitutedmethylpiperazin-1-yl)-N-(3,4-dihydro-3-oxo-2H-benzo[b][1,4]oxazin-7-yl)acetamides and their positive inotropic evaluation” (2009)
Calls of active or inactive are those of the source. No cut-off for these calls is given here.

Tests used:
Oryctolagus cuniculus [1] = species on record: Oryctolagus cuniculus; assay: Negative inotropic activity in perfused rabbit left atrium assessed as stroke volume at 10 uM; assay type: functional, tissue-based; details: Cardiac atrium
Method in brief: (§1)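 Field-stimulated at a fixed 1.5 Hz, 60 min stabilization. Single dose, DMSO-dissolved and buffer-diluted, applied after a control circulation; 12-min circulations. Stroke volume read from the cannula water column at end diastole every 2 min, reported as mean % increase.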

[2] = Positive inotropic activity in perfused rabbit left atrium assessed as increase in stroke volume at 10 uM; assay type: functional, Oryctolagus cuniculus, Cardiac atrium; method in brief: as §1
Oryctolagus cuniculus [3] = species on record: Oryctolagus cuniculus; assay: Positive inotropic activity in perfused rabbit left atrium assessed as increase in stroke volume at 10 uM/L; assay type: functional, tissue-based; details: Cardiac atrium, TDE = time-dependent effect; method in brief: as §1
[4] = Chronotropic effect in perfused rabbit left atrium assessed as heart rate at 10 uM by electrocardiogram analysis (Rvb= 146.80 +/- 0.09 Hz); assay type: functional, Oryctolagus cuniculus, Cardiac atrium
[5] = Chronotropic effect in perfused rabbit left atrium assessed as heart rate at 10 uM by electrocardiogram analysis (Rvb= 152.20 +/- 0.42 Hz); assay type: functional, Oryctolagus cuniculus, Cardiac atrium

| Compound | Activity (Oryctolagus cuniculus [1]) | Activity [2] [%] | also measured |
| --- | --- | --- | --- |
| O=C(CN1CCN(Cc2ccc(Cl)cc2)CC1)Nc1ccc2c(c1)OCC(=O)N2 | Active | – | – |
| COc1ccc(COc2ccc3cc(CN4CCN(CC(=O)Nc5ccc6c(c5)OCC(=O)N6)CC4)ccc3c2)cc1 | Active | – | – |
| O=C(CN1CCN(Cc2ccccc2)CC1)Nc1ccc2c(c1)OCC(=O)N2 | Active | – | – |
| Cc1ccc(COc2ccc3cc(CN4CCN(CC(=O)Nc5ccc6c(c5)OCC(=O)N6)CC4)ccc3c2)cc1 | Active | – | – |
| O=C(CN1CCN(Cc2ccc3c(c2)OCO3)CC1)Nc1ccc2c(c1)OCC(=O)N2 | Active | – | – |
| O=C(CN1CCN(Cc2ccc(F)cc2)CC1)Nc1ccc2c(c1)OCC(=O)N2 | Active | – | – |
| O=C(CN1CCN(Cc2ccc3cc(OCc4ccccc4)ccc3c2)CC1)Nc1ccc2c(c1)OCC(=O)N2 | Active | – | – |
| Cc1[nH]c(=O)c(C#N)cc1-c1ccncc1 [MILRINONE] | – | 1.67 | – |
| O=C(CN1CCN(Cc2ccc3cc(OCc4cccc(Cl)c4)ccc3c2)CC1)Nc1ccc2c(c1)OCC(=O)N2 | Active | – | – |
| O=C(CN1CCN(Cc2cccc(Cl)c2)CC1)Nc1ccc2c(c1)OCC(=O)N2 | Active | – | – |
| COc1ccc(CN2CCN(CC(=O)Nc3ccc4c(c3)OCC(=O)N4)CC2)cc1 | Active | – | – |
| O=C(CN1CCN(Cc2ccccc2F)CC1)Nc1ccc2c(c1)OCC(=O)N2 | – | 4.29 | Activity (Oryctolagus cuniculus [3]): tde; Activity [4]: 139.1 Hz |
| Cc1ccc(CN2CCN(CC(=O)Nc3ccc4c(c3)OCC(=O)N4)CC2)cc1 | – | 5.09 | Activity (Oryctolagus cuniculus [3]): tde; Activity [5]: 142.2 Hz |
| COc1cccc(CN2CCN(CC(=O)Nc3ccc4c(c3)OCC(=O)N4)CC2)c1 | – | 3.23 | – |
| O=C(CN1CCN(Cc2ccccc2Br)CC1)Nc1ccc2c(c1)OCC(=O)N2 | – | 1.43 | – |
| O=C(CN1CCN(Cc2c(Cl)cccc2Cl)CC1)Nc1ccc2c(c1)OCC(=O)N2 | Active | – | – |
